Most compounds without a hit are left out; they make up all but 1.9% or so of the library.
UCH37 DUB inh: inhibitors of human UCH37 deubiquitinase, primary screen, biochemical, Ub-AMC cleavage, fluorescence; Ubiquitin carboxyl-terminal hydrolase isozyme L5 (Homo sapiens), Q9Y5K5; inhibition, % (no concentration beside the values); 0.33% of 330,000 active; purified proteasome/UCH37;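 active means mean inhibition over replicate wells above about 20%, limit read from the data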;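 further: 0% = compound-free wells with enzyme and 100% = wells lacking proteasome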
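Schedule: 30 min plus 25 min, room temperature / Material: human UCH37 within purified proteasomes / Technique: AMC fluorescence intensity at 355/460 nm / Buffer or medium: pH 7.4 Tris-HCl (50 mM) with ovalbumin, ATP-MgCl2, DTT / Controls: wells without proteasome as full block, compound-free enzyme plus substrate as uninhibited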
NR1D1 modulator: modulators of Rev-erb alpha DNA binding, primary screen, biochemical, FITC-DNA, fluorescence polarization, uHTS; Nuclear receptor subfamily 1 group D member 1 (Homo sapiens), P20393; activity, % at 10 µM; AID 1259318, 2017; Rev-erbα–FITC-DNA binding, 90 min; 0.79% of 370,000 active;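 active means activity above about 14%, limit read from the data; passing the limit was not always enough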;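 further: 0% = DMSO wells with 35 nM protein and 100% = DMSO wells with 750 nM protein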
CR mimetic SO: reduction of superoxide in aged yeast, primary screen, HTS. superoxide response (% of plate mean), % at 10 µM. S. cerevisiae aged cells, superoxide DHE fluorescence; active compounds read low. 0.18% of 330,000 active;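 active means superoxide response under a set limit, about three screen SD below normal, cut at about 65% in these data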;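 further: yeast aged for seven days with compound at 30 °C before DHE staining; 100% = average MFI of all compound-treated wells on the plate with controls excluded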
MIN6 prolif: inducers of MIN6 beta-cell proliferation, primary screen, ATP luminescence, uHTS; MIN6 cells proliferation, ATPlite luminescence, 48 h; cells starved in 0.2% serum; 100% = growth in 10% serum; proliferation, % at 10 µM; 0.29% of 330,000 active; AID 2380, 2010;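 active means compounds whose signal lies at least 3.5 SD above the mean of all wells on their plate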;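 further: 0% = DMSO-treated cells in low-serum medium and 100% = 10% serum control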
PG9 binder: binders of HIV-1 gp120 antibody PG9, primary screen, biochemical, TR-FRET | HIV-1 gp120 / PG9 antibody interaction | TR-FRET gp120-PG9 antibody binding | inhibition, % at 6.7 µM | 0.43% of 360,000 active | AID 624416, 2012; in the data active means inhibition above about 8.5%
Rce1 inhib: yeast Rce1p protease inhibitors, primary screen, biochemical, fluorescence, cell-free homogeneous; yeast membranes, quenched prenylated peptide cleavage fluorescence; CAAX prenyl protease 2 (Saccharomyces cerevisiae (strain ATCC 204508 / S288c)), Q03530; calls only; 0.27% of 290,000 active;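 active means fall in fluorescence gain of 50% or more versus controls, with final raw signal at or below 3038400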;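 further: plate controls were neutral control wells for no effect and wells lacking membranes for full effect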
Target sequence (Q03530 whole entry, looked up): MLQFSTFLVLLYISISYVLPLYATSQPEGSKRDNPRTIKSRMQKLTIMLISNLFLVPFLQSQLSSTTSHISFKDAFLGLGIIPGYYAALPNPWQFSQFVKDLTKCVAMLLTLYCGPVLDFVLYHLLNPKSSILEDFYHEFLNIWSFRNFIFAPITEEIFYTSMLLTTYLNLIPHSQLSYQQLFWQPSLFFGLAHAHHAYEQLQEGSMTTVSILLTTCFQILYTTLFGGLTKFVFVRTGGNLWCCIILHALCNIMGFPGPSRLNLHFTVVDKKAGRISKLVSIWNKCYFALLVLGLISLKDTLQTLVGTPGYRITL
PG9 bind confirm: binders of anti-gp120 antibody PG9, confirmation, biochemical, TR-FRET | TR-FRET PG9 antibody binding | shares compounds with PG9 binder | 90% of 1,500 active | AID 651571, 2012 | inhibition, % at 6.7 µM; in the data active means inhibition above about 9%
PGV04 Ab binding: binders of control antibody PGV04, counter-screen for PG9 antibody binder project, biochemical, TR-FRET, distinct HIV envelope site. shares compounds with PG9 binder. TR-FRET PGV04 antibody-gp120 binding. inhibition, % at 6.7 µM. 95% of 1,500 active. AID 651604, 2012; in the data active means inhibition above about 9.5%
PG9 bind DR: small-molecule binders of antibody PG9, dose response, biochemical, TR-FRET, HIV-1 gp120 antibody; 95 tested, under 10 active; IC50, µM; shares compounds with PG9 binder; TR-FRET PG9 antibody-gp120 binding inhibition; in the data active means IC50 below about 10 µM
PGV04 binding DR: binders of control antibody PGV04, dose response, counter-screen for PG9 antibody binder project, biochemical, TR-FRET, distinct HIV envelope site. TR-FRET binding to control antibody PGV04. IC50, µM. 20% of 95 active. shares compounds with PG9 binder
PG126 binding DR: binders of control antibody PG126, dose response, counter-screen for PG9 antibody binder project, biochemical, TR-FRET, distinct HIV envelope site; shares compounds with PG9 binder; TR-FRET binding to antibody PG126, counterscreen; IC50, µM; 20% of 95 active
Rev-erbA confirm: modulators of Rev-erb alpha DNA binding, confirmation, biochemical, FITC-DNA, fluorescence polarization, single point | activation, % at 25 µM | 61% of 3,000 active | AID 1259319, 2017 | 90 min | shares compounds with NR1D1 modulator;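 active means activation at or above a set limit, or at least 3 SD above the negative control mean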;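 further: 0% = 35 nM protein with DMSO and 100% = 750 nM protein high control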
RORg counter: modulation of RORgamma DNA binding, dose response, counter-screen for Rev-erb alpha modulator project, biochemical, fluorescence polarization, FITC-DNA; shares compounds with NR1D1 modulator; purified RORgamma protein-FITC-DNA binding; IC50, µM; 8% of 910 active; AID 1259320, 2017;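 active means Compounds whose fitted half-maximal concentration for disrupting protein-DNA binding is below 10 micromolar; the record names Rev-erb in its text, so the target is in doubt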
The depositor's hits bear a star; i = inactive; x = no result given. Unless noted, no stated cut-off is given here; in the data, active means IC50 below about 9 µM; inactive means the rest.

SMILES	UCH37 DUB inh	NR1D1 modulator	CR mimetic SO	MIN6 prolif	PG9 binder	Rce1 inhib	PG9 bind confirm	PGV04 Ab binding	Rev-erbA confirm	others
CCOC(=O)C(=NNC(=O)c1ccccc1)c1ccccc1	2	x	x	x	x	x	x	x	x
Brc1cc(Br)c2nc3c(cc2c1)CCC3	4	33*	94	0	52*	i	58*	66*	23*
CCOC(=O)C1=c2sc(=Cc3ccncc3)c(=O)n2C(N)=C(C(=O)OC)C1c1ccncc1 (centres undefined)	6	x	x	x	x	x	x	x	x
COc1ccc(C)c2sc(=NC(=O)c3ccccc3)n(C)c12	-70	58*	104	-3	12*	i	8	10*	2
COc1ccc(-c2c(C#N)c(N)nc(Sc3ccc(Cl)cc3)c2C#N)cc1	x	83*	94	-4	31*	i	97*	95*	48*	PG9 bind DR=8.5*;PGV04 binding DR=4.4*;PG126 binding DR=4.9*;RORg counter=>40
Cn1c(-c2ccc(C=O)s2)nc2c3ccccc3c3ccccc3c21	x	135*	89	-3	8.9*	i	6	8	114*
Nc1c(S(=O)(=O)c2cccc(Cl)c2)c2nc3ccccc3nc2n1CCN1CCOCC1	-123	32*	103	0	11*	i	3	4	4
CC(=O)c1ccc(NC(=O)CNCc2cccs2)cc1	1	5	96	-4	0	i	x	x	x
Cc1cccc2cc(C#N)c(SCC(=O)Nc3ccccc3N3CCOCC3)nc12	-1	48*	100	-1	17*	i	17*	39*	44*	RORg counter=>40
CCc1nc(Nc2cc(OC)ccc2OC)c2oc3ccccc3c2n1	i	22*	106	-2	13*	i	20*	25*	12
CN(C)S(=O)(=O)c1ccc(Cl)c(NC(=O)CN2CCc3ccccc3C2)c1	4	-1	96	0	-1	i	x	x	x
Cc1ccc2nc(NC(=O)c3ccc4c(c3)OCO4)sc2c1	-45	29*	98	-3	18*	i	21*	32*	12
COCCNC(=O)c1onc(CSc2ccc(C)c(C)c2)c1C(=O)O	4	3	94	-2	-2	i	x	x	x
